SUMO1-SIM PPI: SUMO1-SIM interaction modulation; AID 602429; 360,000 tested, 0.33% active; SUMO1 binding to a labelled peptide, TR-FRET, 1 h; P63165; inhibition, % at 20 µM; in the data active means inhibition above about 37%
STEP inh: blocks human striatal-enriched tyrosine phosphatase; recombinant STEP, OMFP fluorogenic substrate, fluorescence; inhibition, % at 20 µM; 360,000 tested, 0.25% active;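 active means inhibition at 20 µM, scaled per plate between control wells, above about 37%, limit read from the data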;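 further: 0% = DMSO with enzyme and substrate and 100% = substrate only without enzyme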
Target sequence (P54829 whole entry, looked up): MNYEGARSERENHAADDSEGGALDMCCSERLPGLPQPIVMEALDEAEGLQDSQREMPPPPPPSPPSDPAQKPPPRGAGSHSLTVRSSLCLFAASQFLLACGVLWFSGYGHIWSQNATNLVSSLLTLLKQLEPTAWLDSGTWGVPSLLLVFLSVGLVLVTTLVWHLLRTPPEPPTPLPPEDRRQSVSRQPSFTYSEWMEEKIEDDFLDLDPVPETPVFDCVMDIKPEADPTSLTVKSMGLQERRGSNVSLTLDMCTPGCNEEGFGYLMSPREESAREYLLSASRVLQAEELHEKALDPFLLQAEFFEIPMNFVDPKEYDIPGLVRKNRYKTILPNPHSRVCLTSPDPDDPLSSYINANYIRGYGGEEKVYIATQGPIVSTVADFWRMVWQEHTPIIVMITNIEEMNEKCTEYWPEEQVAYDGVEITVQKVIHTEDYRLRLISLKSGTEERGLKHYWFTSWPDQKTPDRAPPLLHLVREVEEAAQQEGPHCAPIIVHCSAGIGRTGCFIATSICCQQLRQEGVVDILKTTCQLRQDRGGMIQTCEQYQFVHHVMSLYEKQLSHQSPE
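medium = Bis-Tris buffer pH 6.0, 2.5 mM DTT, 0.005% Tween 20 | test system = STEP (striatal-enriched tyrosine phosphatase) enzyme, cell-free | measure = normalized % inhibition | compound dosing = 20 µM, 1% DMSO | also added = 25 µM OMFP | schedule = reaction 20 min, ambient temperature | measured by = fluorescence read at 480 nm ex / 540 nm em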
Scp-1 inhibitor: blocks human Scp-1 phosphatase activity; Q9GZU7; Recombinant Scp1, phosphopeptide, malachite green phosphate absorbance; inhibition, % at 20 µM; 340,000 tested, 0.88% active; AID 493091;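 active means inhibition above about 50% at 20 µM, limit read from the data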;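 further: plate controls were DMSO wells with enzyme for no effect and wells lacking enzyme for full effect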
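Assay system: SCP-1 catalytic fragment, aa 76-261 | Buffer or medium: Tris acetate buffer pH 5.5 with MgCl2 and Tween-20 | Compound: One concentration, 20 µM, with 1.0% DMSO | Also added: Phospho 17-mer peptide substrate | Signal: Absorbance at 630 nm | Incubation: 45 min enzyme reaction at room temperature | Measure: % inhibition of SCP-1 phosphate liberation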
DNMT1 block: inhibitors of human DNMT1; P26358; inhibition (reported as % activation of signal), % at 10 µM; 360,000 tested, 0.83% active; DNMT1 molecular beacon, Hinp1I cleavage, fluorescence; AID 588458; in the data active means inhibition above about 50%
LMPTP inh: blocks human LMPTP phosphatase; 360,000 tested, 0.22% active; inhibition, % at 20 µM; recombinant LMPTP-A, OMFP fluorogenic substrate, fluorescence intensity;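 active means compounds that cut the enzyme signal by at least half of the control window in the single-dose screen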;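 further: plate controls were DMSO wells with enzyme plus substrate for no effect and substrate without enzyme for full effect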
Target sequence (P24666 whole entry, looked up): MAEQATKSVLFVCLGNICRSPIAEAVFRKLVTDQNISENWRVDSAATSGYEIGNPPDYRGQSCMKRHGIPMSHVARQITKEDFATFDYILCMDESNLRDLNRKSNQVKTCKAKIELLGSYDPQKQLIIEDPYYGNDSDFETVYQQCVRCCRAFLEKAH
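Test system – LMPTP-A enzyme · Amount – LMPTP-A at 0.625 nM final in the reaction · Buffer or medium – Bis-Tris pH 6.0, DTT, detergent · Reagent – OMFP 400 µM · Doses – single 20 µM dose · Schedule – reaction 50 min, room temperature, dark · Detection – fluorescence intensity of OMFP turnover product · Evaluation – percent inhibition versus substrate-only and uninhibited controls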
Scp-1 conf: confirmation of human Scp-1 phosphatase inhibitors; shares compounds with Scp-1 inhibitor; recombinant SCP-1 catalytic domain, phosphate release, malachite green absorbance; inhibition, % at 20 µM; 2,500 tested, 61% active; AID 540281;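 further: plate controls were DMSO with enzyme for no effect and buffer wells lacking enzyme for full effect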
MG interference: colorimetric interference in Scp-1 counter-screen; shares compounds with Scp-1 inhibitor; Colorimetric interference counterscreen, malachite green absorbance 630 nm; apparent inhibition (interference), % at 20 µM; 2,500 tested, under 10 active; AID 540313;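 further: compounds added after enzyme reaction finished so only phosphate colour detection is probed; plate controls were DMSO wells with completed Scp-1 reaction for no effect and substrate wells lacking enzyme for full effect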
Scp-1 Tm shift: binds human Scp-1, shifting its melting temperature; shares compounds with Scp-1 inhibitor; Recombinant SCP1, Sypro Orange thermal shift Tm; thermal shift relative to vanadate control, % at 40 µM; 1,500 tested, 25% active; AID 540329;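 active means substances whose mean melting-temperature shift, as a percentage of the reference inhibitor's shift, reaches about 5.3%, limit read from the data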;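 further: 0% = Tm of DMSO wells and 100% = Tm with sodium orthovanadate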
Beacon interf DR: counter-screen for DNMT1 inhibitors: spectral interference, dose response | shares compounds with DNMT1 block | molecular beacon fluorescence | IC50, µM | 200 tested, under 10 active; call rule not given here
DNMT1 confirm: DNMT1 inhibition confirmation, single concentration; 2,300 tested, 8% active; DNMT1 molecular beacon HinP1I cleavage, fluorescence; shares compounds with DNMT1 block; inhibition, % at 10 µM;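 active means average inhibition of at least 30% in the single-concentration confirmation test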
Beacon interf: shows spectral interference in the DNMT1 beacon assay; shares compounds with DNMT1 block; DNMT1 molecular beacon spectral interference counterscreen, fluorescence 485/520; activation (fluorescence interference), % at 10 µM; 2,300 tested, 1% active;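 active means activation of at least 30% at 10 µM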;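 further: DNMT1 catalytic domain with a HinP1I cleavage step and a FAM/dabcyl DNA beacon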
STEP inh conf: STEP (human) phosphatase inhibition, single concentration confirmation; shares compounds with STEP inh; 520 tested, 32% active; inhibition, % at 20 µM; recombinant STEP, OMFP fluorogenic substrate, fluorescence; call rule not given here;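 further: 0% = enzyme with substrate plus DMSO and 100% = substrate without enzyme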
Active calls of the source: *; · = no result shown. An excerpt weighted towards active compounds, which were near 1.7% of everything screened.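 How the source made its calls, unless noted: active means inhibition of at least 30% at 20 µM; inactive means the rest.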

SMILES	SUMO1-SIM PPI	STEP inh	Scp-1 inhibitor	DNMT1 block	LMPTP inh	Scp-1 conf	MG interference	Scp-1 Tm shift	STEP inh conf	others
O=C1Nc2ccc3sc4ccccc4c3c2C1=O	55*	96*	93*	24	77*	79*	-9	8.0*	53*
O=C(N/N=C/c1ccoc1)c1cc(O)cc(O)c1	43*	61*	63*	93*	35	58*	-16	4	98*	Beacon interf DR=>99;DNMT1 confirm=21;Beacon interf=-5
O=C1CN(C(=O)NCC(=O)N[C@H](C(=O)O)c2ccccc2)c2ccccc2N1	4	-1	3	3	-2	·	·	·	·
CCN(CC)C(=O)c1ccc(/C=C/c2c[nH]c3ccccc23)[n+](C)c1	-47	-8	8	30	4	·	·	·	·
O=C(N/N=C/C=C\c1ccccc1[N+](=O)[O-])c1cccs1	-20	0	4	0	-1	·	·	·	·
Cc1ccc(-n2c(C)nc3oc4ccccc4c(=O)c3c2=O)cc1	25	49*	68*	99*	61*	61*	-10	5	85*	DNMT1 confirm=6;Beacon interf=-2
CCCCC(=O)Nc1ccc(C(=O)NNC(=O)c2ccc(C)c(Br)c2)cc1	26	74*	102*	81*	78*	71*	-27	-12	40*	DNMT1 confirm=4;Beacon interf=0
C[C@H](CO)N1C[C@H](C)[C@@H](CN(C)C(=O)Nc2ccc(C(F)(F)F)cc2)Oc2ccc(NC(=O)c3ccncc3)cc2C1=O	19	52*	77*	92*	64*	-12	-21	·	12	DNMT1 confirm=1;Beacon interf=-1
CCOc1cc(/C=N/N=C2/NC(=O)C(CC(=O)O)S2)ccc1OS(=O)(=O)c1ccc(C)cc1 (stereo unspecified)	2	4	-3	-3	0	·	·	·	·
N#Cc1ccc[n+](CC(=O)c2ccc(NC(=O)c3ccccc3)cc2)c1	-1	-1	-11	-10	9	·	·	·	·
Cc1ccc(C(=O)Nc2cccc(-c3cnc4ccccc4n3)c2)cc1	-3	-1	-9	9	-1	·	·	·	·
Cc1cccc(C)c1NC(=O)CNC(=O)c1ccc(COc2ccccc2)o1	0	-2	1	2	-1	·	·	·	·
Cc1c(C(=O)NCc2cccc(C(F)(F)F)c2)sc(=O)n1Cc1ccc(S(=O)(=O)N(C)C)cc1	-1	0	·	5	0	·	·	·	·
Cc1ccc(Cn2c(C(C)Nc3nc(-c4ccc(C)cc4)cs3)nc3cc(Cl)c(Cl)cc32)cc1 (stereo unspecified)	110*	78*	61*	78*	24	56*	2	4	26	DNMT1 confirm=11;Beacon interf=5
Cc1cc(C(=O)N/N=C/c2ccc(-c3cccc([N+](=O)[O-])c3)o2)n[nH]1	-16	-2	-8	13	1	·	·	·	·
O=C(N/N=C/C(Br)=C/c1ccccc1)c1ccc([N+](=O)[O-])cc1	2	88*	97*	57*	78*	84*	-12	2	6	DNMT1 confirm=5;Beacon interf=0
Cc1cc(C(=O)N/N=C/c2ccc(-c3ccc([N+](=O)[O-])cc3Cl)o2)n[nH]1	68*	94*	56*	-4	69*	68*	-21	8.7*	34*
CCc1cc(CNC(=O)c2ccc(OC3CCN(CCc4ccccc4)CC3)cc2)on1	4	92*	74*	21	12	65*	5	-3	-7
COc1ccc(N2CC(C(=O)NCCC3=CCCCC3)CC2=O)c(OC)c1 (stereo unspecified)	1	4	-5	0	0	·	·	·	·
CCCS(=O)(=O)NC(=O)C1(C)CCCN(C(=O)CCc2cccs2)C1 (stereo unspecified)	-1	0	·	4	-2	·	·	·	·
NC(=O)COc1ccc(/C=N\NC(=O)c2ccc(-c3ccccc3)cc2)cc1	1	85*	86*	41	38	56*	-10	-32	2
COc1ccc(C)cc1S(=O)(=O)NCC(c1ccc2c(c1)OCO2)N1CCOCC1 (stereo unspecified)	0	-1	-1	2	0	·	·	·	·
C[C@H](CO)N1C[C@H](C)[C@@H](CN(C)C(=O)Nc2ccccc2)Oc2ccc(NC(=O)C3CC3)cc2C1=O	6	6	0	9	-1	·	·	·	·
Cc1nn(CC(=O)N2CCN(Cc3ccccc3)CC2)c(=O)c2ccccc12	-3	-2	-7	-3	0	·	·	·	·
Cc1ccc(S(=O)(=O)N(Cc2ccccc2)Cc2ccco2)cc1	-1	3	-9	-5	3	·	·	·	·
SMILES	SUMO1-SIM PPI	STEP inh	Scp-1 inhibitor	DNMT1 block	LMPTP inh	Scp-1 conf	MG interference	Scp-1 Tm shift	STEP inh conf	others
Cc1c(CC(=O)O)c(=O)oc2c(C)c(OCc3ccc(F)cc3Cl)ccc12	84*	98*	64*	-1	85*	68*	-19	-26	62*
N=C1S/C(=C\c2ccc(O)cc2)C(=O)N1c1ccc(F)cc1	-4	78*	78*	20	69*	52*	-13	19*	12*
NC(=O)c1cc2ccccc2o/c1=N\NC(=O)c1ccccc1O	-3	99*	103*	2	75*	79*	-3	-12	90*
CC(=O)Oc1ccc(/C=N\NC(=O)c2cc3c(ccc4ccccc43)o2)cc1	-21	90*	92*	28	30	69*	-18	-17	5
O=C(N/N=C/c1ccncc1)c1cc(-c2ccc(Br)s2)[nH]n1	-10	-2	6	2	1	·	·	·	·
CCc1ccc(NC(=O)CS(=O)CC(=O)Nc2ccc(N3CCOCC3)cc2)cc1 (stereo unspecified)	25	72*	79*	45	63*	88*	-14	-10	6
O=C(N/N=C/c1cc(Br)c(Br)o1)c1cc2ccccc2o1	7	56*	111*	20	45	61*	-13	-10	3

Source: PubChem
